Measured values reported in paper PMC3694426 (Clinical cancer research : an official journal of the …, 2013).
Entries after “also recorded” stand apart in the source; their conditions may differ.

Legend:
[1] = phase I dose escalation: DLTs, MTD and treatment-emergent adverse events; assay type: in vivo, human
[2] = system: basal cell carcinoma (BCC); assay: antitumor activity in patients with BCC; assay type: in vivo, human
Method in brief: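 Oral test compound, once daily in 28-day cycles, given as an outpatient, preceded by a single dose 7 days before cycle 1. BCC patients were dosed at 130 or 160 mg. Evaluable meant more than one dose plus a post-baseline clinical or RECIST 1.0 assessment. Treatment continued until progression, unacceptable adverse events or withdrawal.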

[3] = system: Gli-1 mRNA; assay: pharmacodynamics: Gli-1 expression in skin and tumor biopsies; assay type: in vivo, human
Method in brief: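 Normal skin was biopsied before treatment and 3 weeks into cycle 1 of once-daily oral dosing. RNA was extracted and Gli-1 mRNA measured by RT-PCR. In the biopsy cohort, accessible tumours were sampled at the same time points (baseline cycle 1 day −7; cycle 1 day 22). Gli-1 IHC scored stromal versus epithelial nuclear staining.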

[4] = system: pancreatic tumor model with elevated Shh (sonic hedgehog) expression; settings: stated in introduction; cited from earlier work
[5] = system: transgenic pancreatic cancer models; settings: cited from earlier work
[6] = biological target: Smo receptor; settings: read-out: IC50, binding to the Smo receptor; stated in introduction; cited from earlier work
[7] = 28 evaluable vismodegib-naïve BCC patients

CC1=C2C[C@H]3[C@@H](CC[C@@H]4C[C@H](NS(C)(=O)=O)CC[C@@]43C)[C@@H]2CC[C@@]2(C1)O[C@@H]1C[C@H](C)CN[C@H]1[C@H]2C [IPI-926]
≥grade 2 toxicities ([1]; 20, 30, 40, 60 and 90 mg, 1-patient cohorts): no ≥grade 2 toxicities were documented | deaths while on study ([1]; 94 patients): No patients died while on study | ALT elevation (lab), treatment-emergent adverse event ([1]; <130 mg (n = 5), Grade 1–2): 1 (20) n (%) | AST elevation (lab), treatment-emergent adverse event ([1]; <130 mg (n = 5), Grade 1–2): 1 (20) n (%) | Alopecia, treatment-emergent adverse event ([1]; <130 mg (n = 5), Grade 1–2): 1 (20) n (%) | Decreased appetite, treatment-emergent adverse event ([1]; <130 mg (n = 5), Grade 1–2): 0 (0) n (%) | Diarrhea, treatment-emergent adverse event ([1]; <130 mg (n = 5), Grade 1–2): 0 (0) n (%) | Dysgeusia, treatment-emergent adverse event ([1]; <130 mg (n = 5), Grade 1–2): 1 (20) n (%) | Fatigue, treatment-emergent adverse event ([1]; <130 mg (n = 5), Grade 1–2): 2 (40) n (%) | Hemoglobin (lab), treatment-emergent adverse event ([1]; <130 mg (n = 5), Grade 1–2): 3 (60) n (%) | Muscle spasms, treatment-emergent adverse event ([1]; <130 mg (n = 5), Grade 1–2): 2 (40) n (%) | Nausea, treatment-emergent adverse event ([1]; <130 mg (n = 5), Grade 1–2): 1 (20) n (%) | Thrombocytopenia (lab), treatment-emergent adverse event ([1]; <130 mg (n = 5), Grade 1–2): 0 (0) n (%) | Vomiting, treatment-emergent adverse event ([1]; <130 mg (n = 5), Grade 1–2): 0 (0) n (%) | ALT elevation (lab), treatment-emergent adverse event ([1]; <130 mg (n = 5), Grade ≥3): 0 (0) n (%) | AST elevation (lab), treatment-emergent adverse event ([1]; <130 mg (n = 5), Grade ≥3): 0 (0) n (%) | Alopecia, treatment-emergent adverse event ([1]; <130 mg (n = 5), Grade ≥3): 0 (0) n (%) | Decreased appetite, treatment-emergent adverse event ([1]; <130 mg (n = 5), Grade ≥3): 0 (0) n (%) | Diarrhea, treatment-emergent adverse event ([1]; <130 mg (n = 5), Grade ≥3): 0 (0) n (%) | Dysgeusia, treatment-emergent adverse event ([1]; <130 mg (n = 5), Grade ≥3): 0 (0) n (%) | Fatigue, treatment-emergent adverse event ([1]; <130 mg (n = 5), Grade ≥3): 0 (0) n (%) | Hemoglobin (lab), treatment-emergent adverse event ([1]; <130 mg (n = 5), Grade ≥3): 0 (0) n (%) | Muscle spasms, treatment-emergent adverse event ([1]; <130 mg (n = 5), Grade ≥3): 0 (0) n (%) | Nausea, treatment-emergent adverse event ([1]; <130 mg (n = 5), Grade ≥3): 0 (0) n (%) | Thrombocytopenia (lab), treatment-emergent adverse event ([1]; <130 mg (n = 5), Grade ≥3): 0 (0) n (%) | Vomiting, treatment-emergent adverse event ([1]; <130 mg (n = 5), Grade ≥3): 0 (0) n (%) | ALT elevation (lab), treatment-emergent adverse event ([1]; >160 mg (n = 15), Grade 1–2): 11 (73) n (%) | AST elevation (lab), treatment-emergent adverse event ([1]; >160 mg (n = 15), Grade 1–2): 12 (80) n (%) | Alopecia, treatment-emergent adverse event ([1]; >160 mg (n = 15), Grade 1–2): 2 (13) n (%) | Decreased appetite, treatment-emergent adverse event ([1]; >160 mg (n = 15), Grade 1–2): 4 (27) n (%) | Diarrhea, treatment-emergent adverse event ([1]; >160 mg (n = 15), Grade 1–2): 2 (13) n (%) | Dysgeusia, treatment-emergent adverse event ([1]; >160 mg (n = 15), Grade 1–2): 1 (7) n (%) | Fatigue, treatment-emergent adverse event ([1]; >160 mg (n = 15), Grade 1–2): 6 (40) n (%) | Hemoglobin (lab), treatment-emergent adverse event ([1]; >160 mg (n = 15), Grade 1–2): 12 (80) n (%) | Muscle spasms, treatment-emergent adverse event ([1]; >160 mg (n = 15), Grade 1–2): 4 (27) n (%) | Nausea, treatment-emergent adverse event ([1]; >160 mg (n = 15), Grade 1–2): 7 (47) n (%) | Thrombocytopenia (lab), treatment-emergent adverse event ([1]; >160 mg (n = 15), Grade 1–2): 1 (7) n (%) | Vomiting, treatment-emergent adverse event ([1]; >160 mg (n = 15), Grade 1–2): 5 (33) n (%) | ALT elevation (lab), treatment-emergent adverse event ([1]; >160 mg (n = 15), Grade ≥3): 4 (27) n (%) | AST elevation (lab), treatment-emergent adverse event ([1]; >160 mg (n = 15), Grade ≥3): 3 (20) n (%) | Alopecia, treatment-emergent adverse event ([1]; >160 mg (n = 15), Grade ≥3): 0 (0) n (%) | Decreased appetite, treatment-emergent adverse event ([1]; >160 mg (n = 15), Grade ≥3): 1 (7) n (%) | Diarrhea, treatment-emergent adverse event ([1]; >160 mg (n = 15), Grade ≥3): 0 (0) n (%) | Dysgeusia, treatment-emergent adverse event ([1]; >160 mg (n = 15), Grade ≥3): 0 (0) n (%) | Fatigue, treatment-emergent adverse event ([1]; >160 mg (n = 15), Grade ≥3): 2 (13) n (%) | Hemoglobin (lab), treatment-emergent adverse event ([1]; >160 mg (n = 15), Grade ≥3): 1 (7) n (%) | Muscle spasms, treatment-emergent adverse event ([1]; >160 mg (n = 15), Grade ≥3): 0 (0) n (%) | Nausea, treatment-emergent adverse event ([1]; >160 mg (n = 15), Grade ≥3): 0 (0) n (%) | Thrombocytopenia (lab), treatment-emergent adverse event ([1]; >160 mg (n = 15), Grade ≥3): 0 (0) n (%) | Vomiting, treatment-emergent adverse event ([1]; >160 mg (n = 15), Grade ≥3): 0 (0) n (%) | recommended phase II / single-agent dose ([1]; QD, 28-day cycles): 160 mg | dose levels well tolerated ([1]; administered QD): up to 160 mg | hematologic toxicity ([1]; all dose levels): not associated with hematologic toxicity; also recorded: No significant hematologic toxicities | patients reporting alopecia ([1]; at the MTD): 22% | patients reporting muscle spasms ([1]; at the MTD): 33% | complete response (CR) [2, 7]: 2 patients | partial response (PR) [2, 7]: 6 patients | patients with objective response [2, 7]: Eight | patients showing a response ([2]; HhP inhibitor-naïve evaluable BCC patients, doses ≥130 mg): 8 of 28 | difference in efficacy between the 130- and 160-mg dose levels ([2]; full BCC cohort (N = 39)): no apparent difference in efficacy | objective responses ([2]; nine BCC patients previously treated with vismodegib): no objective responses | patients with a decrease in Gli-1 transcript level in normal skin biopsies ([3]; 48 of 65 patients, after 21 days of treatment): 74% | Gli-1 transcript reduction in stroma (LCM quantitative RT-PCR) ([3]; rectal adenocarcinoma patient biopsy, cycle 1, day 22 vs baseline): about 7 fold | Gli-1 stromal staining (IHC) ([3]; rectal adenocarcinoma posttreatment biopsy, cycle 1, day 22): reduced Gli-1 stromal staining | Shh signaling in surrounding stromal tissue (Gli1 mRNA) [4]: inhibited Shh signaling | tumor growth [4]: slows tumor growth | intratumoral concentration of gemcitabine [5]: enhanced intratumoral concentration of gemcitabine | IC50 [6]: 1.4 nM
